Source: ChEMBL document CHEMBL1127795, “Small-molecule immunostimulants. Synthesis and activity of 7,8-disubstituted guanosines and structurally related compounds” (1994)

How the values were obtained:
Mus musculus [1] = species on record: Mus musculus; assay: Effective dose was tested for its ability to act as B-cell mitogens (mitogenicity); assay type: functional; details: read-out: ED50 (the source's name)
Outline: (§1)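 CBA/CaJ mouse spleen cells (1 × 10⁵/0.2 mL) exposed to graded compound concentrations, dissolved in water or DMSO and diluted in medium, for 24 h. [³H]thymidine then added for a further 24 h; incorporation by scintillation counting. ED50 and maximal response expressed relative to a concurrently run standard (loxoribine in most cases).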

Mus musculus [2] = species on record: Mus musculus; assay: Percent of maximum response was tested for its ability to act as B-cell mitogens (mitogenicity); assay type: functional; outline: as §1
Mus musculus [3] = species on record: Mus musculus; assay: Percent of maximum response was tested to augment the antibody response of B cells to sheep red blood cell challenge; assay type: functional
Outline: (§2)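 CBA/CaJ spleen cells depleted of T cells with anti-T cell monoclonal antibody (1:1000, 30 min, 4 °C) then complement (37 °C, 45 min). Cultured ± 0.1% SRBC antigen in serum-containing medium with compound from zero to 10⁻³ M for 4 d. Plaque-forming cells counted in agarose with guinea pig complement. ED50 and maximal response relative to a concurrent standard.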

Mus musculus [4] = species on record: Mus musculus; assay: Augment antibody response of B cells to sheep red blood cell (SRBC) challenge (adjuvanticity); assay type: functional; details: read-out: ED50 (the source's name); outline: as §2
YAC-1 [5] = assay: Tested for its ability to stimulate the natural killer (NK) response in murine in vitro cell assays; assay type: functional; details: Mus musculus, read-out: ED50 (the source's name)
YAC-1 [6] = assay: Percent of maximum response was tested for its ability to stimulate the natural killer (NK) response in murine in vitro cell assays; assay type: functional, Mus musculus
Mus musculus [7] = assay: In vivo natural killer cell response in splenocytes of mice injected with 2 mg intravenous dose % lysis of YAC-1 cells at effector: target ratio of 25:1; assay type: functional
Outline: (§3)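 Mice dosed intravenously with 2 mg compound, with saline as the vehicle control. Spleens were removed 48 h later. Splenocytes were tested against 5 × 10⁴ ⁵¹Cr-labelled YAC-1 target cells in a 4-h ⁵¹Cr-release assay at four effector:target ratios. Results are mean % lysis ± one standard deviation, N = 3–5 mice per group.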

Mus musculus [8] = assay: In vivo natural killer cell response in splenocytes of mice injected with 2 mg intravenous dose. % lysis of YAC-1 cells at effector: target ratio of 100:1; assay type: functional; outline: as §3
Mus musculus [9] = assay: In vivo natural killer cell response in splenocytes of mice injected with 2 mg intravenous dose. % lysis of YAC-1 cells at effector: target ratio of 200:1; assay type: functional; outline: as §3
Mus musculus [10] = assay: In vivo natural killer cell response in splenocytes of mice injected with 2 mg parenteral dose. % lysis of YAC-1 cells at effector: target ratio of 100:1; assay type: functional
Outline: (§4)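 Each mouse received 2 mg compound, and spleens were taken at 48 h. Splenocyte NK activity was measured as specific lysis of 5 × 10⁴ ⁵¹Cr-labelled YAC-1 cells over 4 h at four effector:target ratios. Results are mean % lysis ± one standard deviation, N = 3–5 mice per group.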

Mus musculus [11] = assay: In vivo natural killer cell response in splenocytes of mice injected with 2 mg parenteral dose. % lysis of YAC-1 cells at effector: target ratio of 25:1; assay type: functional; outline: as §4
Mus musculus [12] = assay: In vivo natural killer cell response in splenocytes of mice injected with 2 mg parenteral dose. % lysis of YAC-1 cells at effector: target ratio of 50:1; assay type: functional; outline: as §4
Mus musculus [13] = assay: In vivo natural killer cell response in splenocytes of mice injected with 2 mg subcutaneous dose. % lysis of YAC-1 cells at effector: target ratio of 100:1; assay type: functional
Outline: (§5)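 Mice dosed subcutaneously with 2 mg compound, with sesame oil as the vehicle control. Splenocytes were harvested 48 h after dosing and assayed in a 4-h ⁵¹Cr-release test against 5 × 10⁴ labelled YAC-1 cells at four effector:target ratios. Results are mean % lysis ± one standard deviation, 3–5 mice per group.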

Mus musculus [14] = assay: In vivo natural killer cell response in splenocytes of mice injected with 2 mg subcutaneous dose. % lysis of YAC-1 cells at effector: target ratio of 200:1; assay type: functional; outline: as §5
Mus musculus [15] = assay: In vivo natural killer cell response in splenocytes of mice injected with 2 mg subcutaneous dose. % lysis of YAC-1 cells at effector: target ratio of 25:1; assay type: functional; outline: as §5
Mus musculus [16] = assay: In vivo natural killer cell response in splenocytes of mice injected with 2 mg subcutaneous dose. % lysis of YAC-1 cells at effector: target ratio of 50:1; assay type: functional; outline: as §5
Mus musculus [17] = assay: In vivo natural killer cell response in splenocytes of mice injected with 2 mg intravenous dose. % lysis of YAC-1 cells at effector: target ratio of 50:1; assay type: functional; outline: as §3
Mus musculus [18] = assay: In vivo natural killer cell response in splenocytes of mice injected with 2 mg parenteral dose % lysis of YAC-1 cells at effector: target ratio of 200:1; assay type: functional; outline: as §4
Mus musculus [19] = species on record: Mus musculus; assay: Ability to act as B-cell mitogens; assay type: functional; details: read-out: ED50 (the source's name); outline: as §1
YAC-1 [20] = assay: Stimulation of natural killer (NK) response in Yac-1 cell line (mouse, lymphoma); assay type: functional; details: read-out: ED50 (the source's name)
YAC-1 [21] = assay: Percent of maximum response was tested for its ability to stimulate the natural killer response in murine in vitro cell assays; assay type: functional, Mus musculus

In the case of `C=CCn1c(=O)n(C2CN(CCCC)CC(CO)O2)c2nc(N)nc(O)c21` (centres undefined), the EC50 (Mus musculus [1]) is reported as 49 µM, the Max response (Mus musculus [2]) is reported as 52% and the Max response (Mus musculus [3]) is reported as 38%. For the same compound, the EC50 (Mus musculus [4]) was 5 µM, the EC50 (YAC-1 [5]) was 17 µM and the Max response (YAC-1 [6]) was 94%.

`C=CCn1c(=O)n([C@@H]2O[C@H](CO)[C@@H](O)[C@H]2O)c2nc(N)[nH]c(=O)c21` [LOXORIBINE] gave a Ratio (Mus musculus [7]) of 22.8, a Ratio (Mus musculus [8]) of 48.9 and a Ratio (Mus musculus [9]) of 52.2. It also gave a Ratio (Mus musculus [10]) of 18.9, a Ratio (Mus musculus [11]) of 7.7 and a Ratio (Mus musculus [12]) of 11.8. The Ratio (Mus musculus [13]) was 19.5, the Ratio (Mus musculus [14]) was 27.6 and the Ratio (Mus musculus [15]) was 9.3. It also gave a Ratio (Mus musculus [16]) of 12.7, a Ratio (Mus musculus [17]) of 38.6 and a Ratio (Mus musculus [18]) of 29.6. The EC50 (Mus musculus [19]) was 10 µM, the Max response (Mus musculus [2]) was 100% and the Max response (Mus musculus [3]) was 100%. It also gave an EC50 (Mus musculus [4]) of 3 µM, an EC50 (YAC-1 [20]) of 13 µM and a Max response (YAC-1 [21]) of 100%.
